In brackets after ≈: the same amount, converted by molar mass.
Experiments:
Type in all cases: functional
Microsporum = assay: Antifungal activity against Microsporum gypseum after 7 days; details: 168 h
Summary of the method: (§1)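 Fungal strains were taken from Sabouraud medium into nutrient broth and grown 3–5 days at 25 °C. They were vortexed 4–5 min with sterile beads, and the suspensions were adjusted to absorbance 0.5 at 500 nm. Eight serial dilutions were made in microplates, and all wells except the positive control received standardized inoculum. MIC was the lowest concentration giving no visible growth.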

Trichophyton tonsurans = assay: Antifungal activity against Trichophyton tonsurans after 7 days; details: 168 h; summary of the method: as §1
Pseudomonas aeruginosa = assay: Antibacterial activity against Pseudomonas aeruginosa after 24 hrs by micro-broth dilution technique
Summary of the method: (§2)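 Mueller-Hinton broth microdilution. Test compounds were serially diluted two-fold in DMSO. The inoculum was grown in broth overnight at 37 °C, then diluted to a final 10⁵ cfu/ml in the tray. Trays were covered and incubated at 37 °C for about 24 h. MIC was the lowest concentration inhibiting visible growth.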

Staphylococcus aureus = assay: Antibacterial activity against Staphylococcus aureus after 24 hrs by micro-broth dilution technique; summary of the method: as §2
Klebsiella pneumoniae = assay: Antibacterial activity against Klebsiella pneumoniae after 24 hrs by micro-broth dilution technique; summary of the method: as §2
Escherichia coli = assay: Antibacterial activity against Escherichia coli after 24 hrs by micro-broth dilution technique; summary of the method: as §2

SMILES	MIC (Microsporum) [µg/mL]	MIC (Trichophyton tonsurans) [µg/mL]	MIC (Pseudomonas aeruginosa) [µg/mL]	MIC (Staphylococcus aureus) [µg/mL]	MIC (Klebsiella pneumoniae) [µg/mL]	MIC (Escherichia coli) [µg/mL]
Nc1nc(-c2cccc([N+](=O)[O-])c2)cc(-c2cccc3ccccc23)n1	25 (≈ 73 µM)	25 (≈ 73 µM)	18.2 (≈ 53.2 µM)	29.1 (≈ 85 µM)	14.3 (≈ 41.7 µM)	19.5 (≈ 57 µM)
Nc1nc(-c2ccc([N+](=O)[O-])cc2)cc(-c2cccc3ccccc23)n1	25 (≈ 73 µM)	25 (≈ 73 µM)	11.9 (≈ 34.8 µM)	25.6 (≈ 74.9 µM)	15.3 (≈ 44.8 µM)	16.6 (≈ 48.6 µM)
Nc1nc(-c2ccccc2)cc(-c2cccc3ccccc23)n1	25 (≈ 84.1 µM)	25 (≈ 84.1 µM)	6.59 (≈ 22.2 µM)	> 60	5.5 (≈ 18.5 µM)	42 (≈ 141 µM)
Nc1nc(-c2ccc(F)cc2)cc(-c2cccc3ccccc23)n1	5.9 (≈ 18.7 µM)	2.2 (≈ 6.98 µM)	5.45 (≈ 17.3 µM)	7.3 (≈ 23.1 µM)	2.55 (≈ 8.09 µM)	8.1 (≈ 25.7 µM)
Nc1nc(-c2ccccc2Cl)cc(-c2cccc3ccccc23)n1	25 (≈ 75.3 µM)	25 (≈ 75.3 µM)	6.4 (≈ 19.3 µM)	40 (≈ 121 µM)	5.38 (≈ 16.2 µM)	> 60
Nc1nc(-c2cccc(Cl)c2)cc(-c2cccc3ccccc23)n1	25 (≈ 75.3 µM)	25 (≈ 75.3 µM)	7.42 (≈ 22.4 µM)	39 (≈ 118 µM)	6.38 (≈ 19.2 µM)	41 (≈ 124 µM)
COc1ccccc1-c1cc(-c2cccc3ccccc23)nc(N)n1	25 (≈ 76.4 µM)	25 (≈ 76.4 µM)	9.18 (≈ 28 µM)	> 60	8.22 (≈ 25.1 µM)	36 (≈ 110 µM)
Nc1nc(-c2ccc(Cl)cc2)cc(-c2cccc3ccccc23)n1	5.55 (≈ 16.7 µM)	2.8 (≈ 8.44 µM)	21.9 (≈ 66 µM)	12.3 (≈ 37.1 µM)	19.8 (≈ 59.7 µM)	13.5 (≈ 40.7 µM)
COc1ccc(-c2cc(-c3cccc4ccccc34)nc(N)n2)cc1	25 (≈ 76.4 µM)	25 (≈ 76.4 µM)	10.2 (≈ 31.2 µM)	> 60	9.31 (≈ 28.4 µM)	> 60
CC1(C)S[C@@H]2[C@H](NC(=O)[C@H](N)c3ccccc3)C(=O)N2[C@H]1C(=O)O [AMPICILLIN]			1.8 (≈ 5.15 µM)	1 (≈ 2.86 µM)	1.8 (≈ 5.15 µM)	1.65 (≈ 4.72 µM)
Clc1ccc(COC(Cn2ccnc2)c2ccc(Cl)cc2Cl)c(Cl)c1 (stereo not given) [MICONAZOLE]	0.2 (≈ 0.481 µM)	0.2 (≈ 0.481 µM)				

Source: ChEMBL document CHEMBL1143781, “Synthesis, in vitro antibacterial and antifungal evaluations of 2-amino-4-(1-naphthyl)-6-arylpyrimidines” (2007)
